The values below come from ChEMBL document CHEMBL1125241, “Structure-activity relationship of quinazolinedione inhibitors of calcium-independent phosphodiesterase” (J Med Chem, 1991).

Molecules are shown by their SMILES. Bounds are passed on as bounds.

Assay [1] is filed under the species Mus musculus. Description: Inhibition of reserpine-induced hypothermia in mice by peroral dose. Type of assay: functional. The following applies: po, read-out: MED. The essentials: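 Mice were housed at 18–20 °C, given reserpine 2 mg/kg sc, and kept there 18 h. Rectal temperature was then taken, followed by saline or drug po. Temperatures were re-measured, typically at 0.5, 1.0, 2.0 and 14 h. The value is the minimal effective dose (mg/kg po) that inhibits hypothermia.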

The test system of assay [2] is Rattus norvegicus. Description: Percentage inhibition of carrageenan-induced rat foot edema at a dose of 32 mg/kg when administered perorally (po). Type of assay: functional. In short, it runs like this:
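Rats were dosed po, and 1 h later 0.05 mL of 2-week-old 1% carrageenan in distilled water was injected into the plantar tissue. Paw volume was measured immediately and 3 h after injection. The increase in foot volume was the individual response.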
On the technique in general: In the carrageenan paw model, swelling and tenderness develop within hours.

A short description of assay [3]: Inhibition of phosphodiesterase 4 from guinea pig lung. Also noted: species or system Cavia porcellus. In short, it runs like this:
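Guinea pig lung was homogenized in Bistris buffer (pH 6.5) with 50 μM final PMSF and centrifuged at 12000g at 4 °C. The supernatant went onto DEAE-Sepharose and was eluted with a 0.05–1.0 M sodium acetate gradient, pooling rolipram-sensitive fractions. The assay used 50 mM Tris/10 mM MgCl₂ (pH 7.5) and 1 μM final [³H]cAMP, with compound added in 4% DMSO, for 10 min at 37 °C. Reaction was stopped by boiling; [³H]5'-AMP was separated on boronate gel and counted. IC₅₀ came from 4 log concentrations, each in triplicate.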

The species entered for assay [4] is Mus musculus. Description: Inhibition of immobility in mouse forced swim test by peroral dose. It counts as functional. The settings on record: po, read-out: MED. The essentials:
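Compounds were dissolved in saline and given po to mice at 1 mL/100 g. One hour later, mice were put in 1-L beakers of water at 22–24 °C, deep enough that tails could not touch the bottom. Observation followed a 2-min habituation.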

Assay [5] relates to Rattus norvegicus. Put plainly: Percentage inhibition of carrageenan-induced rat foot edema at a dose of […] when administered perorally (po). Type of assay: functional. The following applies: dose 3.2 mg/kg.

A word on the inhibition in vivo: it is the percentage by which the read-out fell short of the control. A lower inhibition in vivo goes with a weak effect. For orientation: IC50 means the concentration at which inhibition is half-maximal. High values mean a need for much substance, low ones inhibition by little substance. With `COC(=O)c1cccc(-n2c(=O)[nH]c(=O)c3ccccc32)c1`, in assay [1], the minimal effective dose was < 320 µg/kg. Also, the inhibition in vivo at 32 mg/kg in assay [2] worked out at 5%. In addition, the IC50 in assay [3] is > 100 µM.
For the molecule `COC(=O)c1cccc(-n2c(=O)n(CC3CC4CCC3C4)c(=O)c3cccnc32)c1` (stereo not drawn), the minimal effective dose in assay [4] is 1000 µg/kg; in assay [1], 1 µg/kg. In assay [3], this molecule showed an IC50 of 0.89 µM.
As for `CCn1c(=O)c2ccccc2n(-c2cccc(C(=O)OC)c2)c1=O`, the inhibition in vivo at 32 mg/kg in assay [2] stood at 19%. Further, the IC50 in assay [3] was 3.8 µM.
`COc1ccc(C2CNC(=O)C2)cc1OC1CCCC1` (stereo not drawn) [ROLIPRAM]: the minimal effective dose in assay [4] came out at 1780 µg/kg; in assay [1], 0.03 µg/kg. In addition, at 32 mg/kg the inhibition in vivo in assay [2] was 41%. In assay [3], the IC50 turned out to be 0.59 µM.
The matching figures for `COC(=O)c1cccc(-n2c(=O)n(Cc3ccccc3)c(=O)c3ccccc32)c1`: > 32000 µg/kg, 100 µg/kg, 25% and 0.23 µM.
On to `CCn1c(=O)c2cccnc2n(-c2cccc(C(=O)OC)c2)c1=O`, for which, in assay [3], the IC50 is 25.9 µM.
Same read-out and setting: in the case of `CNC(=O)c1cccc(-n2c(=O)n(Cc3ccccc3)c(=O)c3ccccc32)c1` it was 21.4 µM.
With `COC(=O)c1cccc(-n2c(=O)n(Cc3ccccc3)c(=O)c3cccnc32)c1`, in assay [5], the inhibition in vivo at […] amounted to 50%. The minimal effective dose in assay [4] and in assay [1] was 10 µg/kg throughout.
For the molecule `CCn1c(=O)c2ccccc2n(-c2cccc([N+](=O)[O-])c2)c1=O` [NITRAQUAZONE], in assay [5], the inhibition in vivo at […] turned out to be 43%. The minimal effective dose was 3200 µg/kg in assay [4] and 1 µg/kg in assay [1]. Moreover, the 50% inhibitory concentration (IC50) in assay [3] amounted to 11.4 µM.
For the molecule `COC(=O)c1cccc(-n2c(=O)n(CC3CCCC3)c(=O)c3cccnc32)c1`, the figures for the minimal effective dose in assay [4] and in assay [1] were 1000 µg/kg and 3 µg/kg, respectively. The same molecule gave an IC50 in assay [3] of 1.52 µM.
